Shown are actives, neighbours in structure and some others; about 4.2% of the full set was active somewhere.
KCNQ1 act: human KCNQ1 channel potentiation or activation | P51787 | CHO-K1 KCNQ1, thallium flux FluxOR fluorescence; hits give high values | B-score at 10 µM | 0.35% of 310,000 active | AID 2648;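 active = fluorescence ratio B-score, a plate-corrected score, at least three library SD, with initial intensity B-score within 5 SD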
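Schedule – 37 °C overnight plating, 90-min dark dye load, 20-min compound pretreatment · System – stable KCNQ1 CHO-K1 line · Probe or stimulus – thallium- and potassium-containing depolarizing buffer · Measured by – kinetic FluxOR fluorescence, 10 s baseline plus 110 s post-stimulus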
AI-2 QS mod: Vibrio harveyi AI-2 quorum sensing modulation | Vibrio harveyi JMH597 AI-2 luminescence/OD600 ratio, 9 h; hits give low values; strain lacks LuxN and CqsS sensors; 0 = neutral-control median | activity change, % at 7.5 µM | 0.4% of 300,000 active | AID 2094; in the data active = activity change below about -75%, passing the limit was not always enough;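 also: luminescence divided by OD600 gain over 9 h not by final OD600 alone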
Mot1-301 SUMO: SUMOylation pathway inhibition by Mot1-301 growth rescue; S. cerevisiae Mot1-301 growth rescue, ATP luminescence, 38.5C; percent above DMSO median, 100 means doubled; growth rescue, % at 18.8 µM; 1% of 320,000 active;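 active = every valid replicate shows activation above 250% relative to neutral control wells; inactive = the rest, any valid replicate at or below 250%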;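 also: OY570 slx delta 5 strain wells were the positive control but not used for scaling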
KCNQ1 block: inhibitors of human KCNQ1 potassium channel | P51787 | CHO-K1 KCNQ1, FluxOR thallium flux fluorescence; hits give high values | B-score at 10 µM | 1.3% of 310,000 active;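 active = compounds whose thallium flux B-score, printed positive for inhibition, exceeds three library SD while starting fluorescence stays within three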;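 also: channel opened by potassium depolarization with thallium stimulus after 20 min compound exposure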
KCC2 mod: modulators of human KCC2 chloride dependent transport | KCC2 cells, thallium flux FluoZin-2 fluorescence | B-score of Tl+ flux slope (higher = more flux/activation; lower = inhibition) at 10 µM | 2.2% of 190,000 active | AID 1456;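 active = thallium flux slope and its plate-corrected score both differing from the plate sample mean at a set confidence after two filtering rounds, in either direction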;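 also: slope of fluorescence scaled to starting intensity during 10 to 20 s after thallium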
hERG protect: hERG (human) protection from proarrhythmic block; Q12809; CHO-hERG, FluxOR thallium flux, dofetilide IC70 present; activation (rescue from dofetilide block), less the hit threshold, % at 10 µM; 0.51% of 310,000 active; AID 1511;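 active = activation above the mean of controls blocked by dofetilide plus 5 SD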;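 also: thallium influx through hERG after potassium depolarization seen as dye fluorescence rise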
* hit, by the source's call; i = inactive; nt = no result shown.

SMILES	KCNQ1 act	AI-2 QS mod	Mot1-301 SUMO	KCNQ1 block	KCC2 mod	hERG protect
O=C(CCN1C(=O)C2C3CCC(C3)C2C1=O)OCC(=O)c1ccc(Cl)cc1 (configuration not stated)	i	21	-1	i	nt	-7
CC(=O)Oc1ccc(C(=O)Nc2cccc(C(=O)c3ccc(C)c(C)c3)c2)cc1	i	11	8	6*	nt	-7
C[C@H]1CC[C@H]2C(=O)N3[C@H](c4ccccc4Br)[C@@H](C)CC[C@H]3C(=O)N2[C@@H]1c1ccccc1Br	i	17	97	i	4.4*	-10
CCc1ccc(OCc2ccc(C(=O)O)o2)cc1	i	32	-9	i	nt	5.2*
CCCc1cc2nnc(SCC(=O)N(C)C3CCCCC3)n2c(N)n1	i	37	-11	i	nt	-4
CCOC(=O)c1c(C)n(C)c2cc([N+](=O)[O-])c(O)c([N+](=O)[O-])c12	i	18	-5	i	-0.24	-2
N#C/C(=C\c1ccc([N+](=O)[O-])o1)C(=O)Nc1ccc(F)cc1	i	12	323*	i	0.27	-24
CC(=O)Nc1ccc(NC(=O)Cn2cc3c(n2)CCC(C)C3)cc1 (configuration not stated)	i	15	nt	i	nt	-2
CCOC(=O)Nc1sc2c(c1C(=O)OCC)CCC2	i	8	12	i	0.44	-9
CCOC(=O)N1CCN(C(=O)CCCn2c(=S)[nH]c3ccsc3c2=O)CC1	i	nt	4	i	-0.63	-14
CCOC(=O)/C(=C\Nc1ccccc1C(F)(F)F)Sc1ncc(C(F)(F)F)cc1Cl	i	18	10	7*	nt	-18
CCc1ccc(/C=C/C(=O)c2cc(Br)ccc(=O)c2O)cc1	38*	11	18	i	8*	0
O=C(N/N=C/c1ccc(N2CCOCC2)cc1)c1ccccc1OCCOc1ccccc1	i	17	5	7*	-1.5	-7
CCN(C(=O)CSc1nnc(SC(C)C)s1)C1CCS(=O)(=O)C1 (configuration not stated)	nt	nt	-6	nt	nt	nt
C=CCN1C(=O)/C(=C2/C(=O)N(CC(=O)O)c3ccccc32)S/C1=N/c1nccs1	i	28	nt	i	nt	-5
CCOc1ccccc1NC1=C(Cl)C(=O)N(c2ccccc2)C1=O	13*	3	-20	i	-0.023	-11
Cc1ccc(NC(=O)CSc2nc3[nH]ncc3c(=O)[nH]2)c(C)c1	i	9	-6	i	-1.1	-10
Cc1ccc(OCC(=O)Nc2ccc([N+](=O)[O-])cc2)cc1	i	12	-6	i	0.21	-5
COc1ccc(-c2n(Cc3ccccc3)c3ccccc3[n+]2Cc2ccccc2)cc1	i	25	2	8*	0.26	-11
COc1ccc2nc(NC(=O)CN(C)S(=O)(=O)c3cccs3)sc2c1	i	30	29	i	-0.76	-4
CCCOc1ccc(/C(O)=C2/C(=O)C(=O)N(CCCn3ccnc3)C2c2ccco2)cc1 (configuration not stated)	i	15	-28	i	nt	6.8*
Cc1ccccc1C(=O)N/N=C/c1ccc([N+](=O)[O-])s1	i	-76*	-17	i	5.2*	-7
CCN(CCC(=O)Nc1ccc(Br)c(C)c1)Cc1ccccc1	i	19	43	8*	nt	-8
Cc1ccc([N+](=O)[O-])cc1NC(=O)C1CCCC1	i	4	-9	i	nt	5.0*
Cc1[nH]n(-c2ccccc2)c(=O)c1/C=N/NC(=O)c1ccc(O)cc1O	i	-1	0	i	nt	-12
CC(C)=CCN1CCN(Cc2cc(F)ccc2-n2nc(C)cc2C)CC1CCO (configuration not stated)	i	15	39	i	0.69	-1
O=C(Nc1nnc(-c2cccs2)s1)c1cccc(F)c1	i	20	-15	i	-0.08	-6
CS(=O)(=O)c1ccc(C(=O)OCc2nnc(-c3ccc(Cl)cc3)o2)cc1[N+](=O)[O-]	12*	3	11	i	nt	-18
CCCCn1c(-c2csc3c2CCC(C)C3)n[nH]c1=S (configuration not stated)	i	-6	12	i	22*	-10
Cc1cccc(NC(=S)NNC(=O)c2csc(C(C)C)c2)c1	i	-18	-14	i	16*	-11
